SUMO1-SIM PPI – alters human SUMO1 binding to SIM partners; P63165; SUMO1 binding to a labelled peptide, TR-FRET, 1 h; inhibition, % at 20 µM; actives 0.33% (n = 360,000); AID 602429; in the data active means inhibition above about 37%
Target sequence (P63165 whole entry, looked up): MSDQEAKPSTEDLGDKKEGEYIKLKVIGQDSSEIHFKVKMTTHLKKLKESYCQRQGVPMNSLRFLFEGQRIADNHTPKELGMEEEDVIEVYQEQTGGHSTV
DNMT1 inh – inhibitors of human DNMT1; P26358; DNMT1 molecular beacon, Hinp1I cleavage, fluorescence; inhibition (reported as % activation of signal), % at 10 µM; actives 0.83% (n = 360,000); in the data active means inhibition above about 50%
LMPTP block – blocks human LMPTP phosphatase. P24666. recombinant LMPTP-A, OMFP fluorogenic substrate, fluorescence intensity. inhibition, % at 20 µM. actives 0.22% (n = 360,000);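 active means compounds that cut the enzyme signal by at least half of the control window in the single-dose screen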;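 further: plate controls were DMSO wells with enzyme plus substrate for no effect and substrate without enzyme for full effect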
Target sequence (P24666 whole entry, looked up): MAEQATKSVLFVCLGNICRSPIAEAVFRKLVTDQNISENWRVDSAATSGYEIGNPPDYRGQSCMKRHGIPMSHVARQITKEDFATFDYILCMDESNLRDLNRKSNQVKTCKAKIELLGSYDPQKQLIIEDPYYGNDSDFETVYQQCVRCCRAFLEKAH
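Material: LMPTP-A; amount: 0.625 nM enzyme; doses: single 20 µM dose; times: reaction 50 min, room temperature, dark; technique: fluorescence intensity of OMFP turnover product; benchmarks: no-enzyme and uninhibited controls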
STEP inh – inhibitors of human striatal-enriched phosphatase STEP. P54829. recombinant STEP, OMFP fluorogenic substrate, fluorescence. inhibition, % at 20 µM. actives 0.25% (n = 360,000);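 active means inhibition at 20 µM, scaled per plate between control wells, above about 37%, limit read from the data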;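 further: 0% = DMSO with enzyme and substrate and 100% = substrate only without enzyme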
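Test system: STEP tyrosine phosphatase / Reagent: OMFP at 25 µM / Doses: 20 µM, 1% DMSO / Read-out: percent inhibition scaled to no-enzyme and uninhibited-enzyme controls, plate-pattern corrected / Detection: FITC-channel fluorescence of OMFP product / Medium: Bis-Tris buffer pH 6.0, 2.5 mM DTT, 0.005% Tween 20 / Schedule: 20 min at room temperature, dark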
Scp1 inh – Scp-1 (human) phosphatase inhibition | Q9GZU7 | Recombinant Scp1, phosphopeptide, malachite green phosphate absorbance | inhibition, % at 20 µM | actives 0.88% (n = 340,000) | AID 493091;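 active means inhibition above about 50% at 20 µM, limit read from the data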;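 further: plate controls were DMSO wells with enzyme for no effect and wells lacking enzyme for full effect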
Target sequence (Q9GZU7 76-261 limits assumed): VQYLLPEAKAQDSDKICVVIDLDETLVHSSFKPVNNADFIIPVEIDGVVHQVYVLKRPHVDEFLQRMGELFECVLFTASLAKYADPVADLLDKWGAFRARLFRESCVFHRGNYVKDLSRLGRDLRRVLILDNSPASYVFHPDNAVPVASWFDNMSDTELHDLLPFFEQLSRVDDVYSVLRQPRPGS
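System: truncated SCP-1 phosphatase (76-261aa); medium: Tris acetate buffer pH 5.5 with MgCl2 and Tween-20; incubation: 45 min room-temperature reaction, 5 min colour, 30 min stabiliser; compound: single 20 µM dose, 1% DMSO; reagent: Phosphorylated 17-residue peptide substrate; read-out: % inhibition at 20 µM; technique: colorimetric free-phosphate detection, absorbance 630 nm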
Beacon interf DR – shows spectral interference in the DNMT1 beacon assay | shares compounds with DNMT1 inh | molecular beacon fluorescence, spectral interference counter-screen | IC50, µM | 200 tested, under 10 active
DNMT1 confirm – DNMT1 inhibition confirmation, single concentration; AID 602385; shares compounds with DNMT1 inh; DNMT1 molecular beacon HinP1I cleavage, fluorescence; inhibition, % at 10 µM; actives 8% (n = 2,300);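 active means average inhibition of at least 30% in the single-concentration confirmation test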
DNMT1 interf – shows spectral interference in the DNMT1 beacon assay. shares compounds with DNMT1 inh. DNMT1 molecular beacon spectral interference counterscreen, fluorescence 485/520. activation (fluorescence interference), % at 10 µM. actives 1% (n = 2,300);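 active means activation of at least 30% at 10 µM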;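 further: DNMT1 catalytic domain with a HinP1I cleavage step and a FAM/dabcyl DNA beacon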
STEP inh conf – confirmation of human STEP phosphatase inhibitors | shares compounds with STEP inh | recombinant STEP, OMFP fluorogenic substrate, fluorescence | inhibition, % at 20 µM | actives 32% (n = 520) | AID 623866;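 further: 0% = enzyme with substrate plus DMSO and 100% = substrate without enzyme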
Starred values were filed as active, the others as inactive; · = not tested or not shown. A selection: hits, their analogues and other compounds. The true share with any hit is near 1.7%. Unless noted, how the calls were made is not given here.

SMILES	SUMO1-SIM PPI	DNMT1 inh	LMPTP block	STEP inh	Scp1 inh	DNMT1 confirm	DNMT1 interf	STEP inh conf	others
CSc1ccc(C=NNc2ccc(S(=O)(=O)Nc3ccccc3C(=O)O)cc2[N+](=O)[O-])cc1	96*	86*	91*	44*	5	55*	-8	59*	Beacon interf DR=>99
Cc1cccc(N2CCCn3c2nc2c3c(=O)[nH]c(=O)n2C)c1	4	0	-1	0	-10	·	·	·
COc1ccc(Nc2nc(=O)c3cc([N+](=O)[O-])ccc3s2)cc1	-7	65*	80*	43*	1	1	-6	-4
CCC(C)NC(=O)C1c2ccccc2C(=O)N1Cc1ccc(F)cc1 (configuration not stated)	-3	2	-1	-2	-2	·	·	·
C=CCn1c(SCC(=O)N2CCCC2)nc2scc(-c3cccs3)c2c1=O	-4	9	2	1	-1	·	·	·
O=C(N/N=C/c1ccc(OC(=O)c2cccc(F)c2)cc1)c1cccnc1	21	48	57*	98*	20	·	·	2
CC(=O)Nc1ccc(NC(=O)C2CCCN2C(=O)Nc2ccccc2[N+](=O)[O-])cc1 (configuration not stated)	-24	80*	0	85*	-2	2	6	7
CCOC(=O)CC(NS(=O)(=O)c1ccc2[nH]cc(C(=O)O)c(=O)c2c1)c1ccc(OCC)c(OC)c1 (configuration not stated)	9	73*	2	74*	48	5	-3	25*
Cc1ccc(N2C(=O)N3[C@H](c4ccc(F)cc4)[C@@H]4C(=O)N(C5CCCCC5)C(=O)[C@@H]4[C@]3(Cc3ccccc3)C2=O)cc1	5	-12	0	1	-8	·	·	·
O=C1NC[C@H](CCCCN2C[C@H](Cc3ccccc3)N(CCc3ccccc3)C(=O)C2=O)N(CC2CCCCC2)C1=O	-4	·	0	·	·	·	·	·
CCOc1ccc(OCC)c(NC(=O)CCSCCc2ccccn2)c1	3	89*	0	97*	0	1	5	0
CCN1C(=O)[C@H]2[C@@H](c3ccc(-c4cccc(Cl)c4)c(OC)c3)N[C@@](C)(C(=O)OC)[C@H]2C1=O	6	-1	0	-1	11	·	·	·
CCN(CC(=O)Nc1ccc(NC(C)=O)cc1)C(=O)c1ccc(NC2CC2)c([N+](=O)[O-])c1	-31	-4	0	0	4	·	·	·
Oc1ccc(NCc2ccc(OCc3ccccc3)cc2)cc1	9	-6	13	4	-10	·	·	·
CSc1nc(C)cc(OCCNS(=O)(=O)c2cc(C)ccc2C)n1	1	67*	0	-14	-2	0	6	·
O=C1/C(=C\c2ccc(O)cc2)SC(=S)N1Cc1ccccc1	-14	-4	1	-2	23	·	·	·
O=C(COC(=O)COc1ccccc1)NCc1ccco1	5	3	-1	0	-5	·	·	·
N#Cc1ccc(Cl)cc1NC(=O)COC(=O)c1cccc(S(=O)(=O)N2CCOCC2)c1	0	2	0	3	-2	·	·	·
COc1cc(Cl)ccc1NC(=S)N(CCN1CCOCC1)C1CCN(C(C)=O)CC1	-2	0	-2	51*	0	·	·	8
O=C(N/N=C/c1ccc(Br)s1)c1ccc([N+](=O)[O-])cc1	-4	79*	80*	69*	-5	-1	-2	-8
CC(C)c1ccc(CCNC(=O)CCNS(=O)(=O)c2ccc(Br)cc2)cc1	-5	-6	-6	-3	0	·	·	·
c1ccc(-c2nnc(-c3ccco3)o2)cc1	-1	10	-1	-1	-2	·	·	·
O=C(CSc1nnc(SCc2ccccc2Cl)s1)N/N=C/c1ccc(C(=O)O)cc1	-5	0	2	1	6	·	·	·
CCc1nc2ccc(C(=O)Nc3cccc(NS(C)(=O)=O)c3)cn2c1N(C)Cc1nccn1C	-1	-1	-1	-1	·	·	·	·
CS(=O)(=O)N1CCN(c2ccccc2NC(=O)Nc2cccc(Cl)c2)CC1	2	0	2	-3	-6	·	·	·
SMILES	SUMO1-SIM PPI	DNMT1 inh	LMPTP block	STEP inh	Scp1 inh	DNMT1 confirm	DNMT1 interf	STEP inh conf	others
O=C(O)c1cccc(S(=O)(=O)NNc2ccccc2C(F)(F)F)c1	88*	9	6	44*	28	·	·	9
CC(C)(C)CN1CCN(Cc2nc(-c3ccc(F)cc3)cs2)CC1CCO (configuration not stated)	3	5	-1	0	-12	·	·	·
COc1ccc(C(=O)Nc2cc(-c3ccc(C)cc3)no2)cc1	0	5	1	94*	-1	·	·	-5
O=C(O)C1C2C=CC(C2)C1C(=O)N1CCc2ccccc21 (configuration not stated)	-3	6	0	3	-5	·	·	·
Nc1ncc(Br)cc1S(=O)(=O)Nc1ccccc1F	6	2	0	-1	-1	·	·	·
CCc1ccc(Nc2nc(N)nc(CSc3nc4ccccc4s3)n2)cc1	-2	7	-2	43*	-11	·	·	8
O=C1C2C3C=CC(CC3)C2C(=O)N1c1nccs1 (configuration not stated)	2	61*	0	4	7	-2	1	·
O=C(c1cc(=O)c2ccccc2o1)N1CCCc2ccccc21	-3	84*	0	-2	-7	4	5	·
CCC(CCCO)CCC[C@H](C)CCC1OCCO1 (some centres not stated)	-4	59*	-1	-1	-2	1	5	·
Cn1cc(CC(=O)Nc2cccc(C#N)c2)c2ccccc21	1	-2	1	46*	-16	·	·	30*
C[C@H](NC(=O)c1ncn2c1c(=O)[nH]c1ccc(Br)cc12)c1ccccc1	-26	90*	56*	54*	·	2	-2	0
Cc1ccc(S(=O)(=O)Cc2ccc(C(=O)N3CCCCCC3)o2)cc1	6	7	-1	5	18	·	·	·
COC(=O)c1sc(NC(=O)/C=C/c2ccccc2Cl)nc1C	30	62*	36	57*	46	3	0	1
